G6PDH counter: L. mesenteroides G6PDH inhibitors, counter-screen for G6PDH-coupled screening assays, biochemical, Leuconostoc mesenteroides enzyme. AID 1020, 2008. hit rate 0.12% among 200,000. inhibition, % at 5 µM. glucose-6-phosphate dehydrogenase [Leuconostoc mesenteroides]. Purified L. mesenteroides G6PDH, diaphorase/resazurin coupled fluorescence, 45 min
Diaphorase act: compounds boosting diaphorase resazurin reduction – biochemical, uHTS, resorufin fluorescence, counter-screen for diaphorase-coupled primary assays, primary screen | Diaphorase/resazurin coupled assay, 16 min; hits give high values; 1 = vehicle wells, 0 = NADH-free wells | hit rate 0.005% among 190,000 | AID 1229, 2008 | activation factor at 20 µM;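 active = diaphorase activity raised at least twofold by the compound at 20 µM; inactive = activation factor below 2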
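Test system: Clostridium kluyveri diaphorase, purified enzyme. Buffer or medium: 50 mM HEPES pH 7.4 buffer plus MgCl2 and Tween 20. Also added: 0.114 mM NADH and 0.1 mM resazurin, final amounts. Dosing: compound 20 µM once, DMSO 1%. Schedule: 16 min enzyme reaction, ambient temperature. Detection: fluorescence of resorufin, 544 nm excitation, 590 nm emission.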
WT yeast gro inh: growth inhibition of WT strain, primary screen, mitochondrial fusion inhibitor project, WT and mutant strains, chemical genetic; mitochondrial fusion phenotypic screen; inhibition, % at 10 µM; hit rate 2.1% among 190,000; AID 1362, 2008; in the data active = inhibition above about 58%; tested in S. cerevisiae
Diaph inh CS: diaphorase inhibitors and chemical oxidizers, primary screen, counter-screen for diaphorase-coupled primary assays, biochemical, uHTS, resorufin fluorescence; diaphorase resazurin-to-resorufin fluorescence, NADH, 16 min; bacterial (C. kluyveri) enzyme, not human; inhibition, % at 20 µM; hit rate 0.69% among 190,000; AID 1217, 2008;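 active = primary screen inhibition at 20 µM above a set limit, cut at about 50% in these data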;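 note: plate controls were DMSO with full reaction for no effect and wells lacking NADH for full effect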
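controls = No-NADH positive control and DMSO neutral control | system = Clostridium kluyveri diaphorase enzyme | timing = reaction incubation of 16 min at room temperature | signal = resorufin fluorescence 544/590 nm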
L major viab: Leishmania major promastigote growth inhibition, primary screen; Leishmania major promastigotes, resazurin fluorescence viability; inhibition, % at 10 µM; hit rate 9% among 200,000; AID 1063, 2008;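 note: promastigotes grown with compound for 44 hours at 28 °C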
* marks the source's active call; other numbers are inactive results; / = no result given. A selection: hits, their analogues and other compounds. The true share with any hit is near 11%. Cut-off read from the data, not from the text of the source, unless noted: active = inhibition above about 50%; inactive = the rest.

SMILES	G6PDH counter	Diaphorase act	WT yeast gro inh	Diaph inh CS	L major viab
Cc1ccc(C(C#N)c2ccc3c(C(F)(F)F)cc(C(F)(F)F)nc3n2)cc1 (centres undefined)	3.9	0.9	69.4*	14.9	-1.9
FC(F)Sc1ccc(NC(=S)NC(c2ccccc2)c2ccccc2)cc1	6.2	0.9	85.1*	10.1	56.3*
CS(=O)(=O)N(Cc1ccccc1Cl)c1ccc(C(=O)NCc2ccccn2)cc1	-2.6	0.9	1.3	13.1	0.5
O=C(COC(=O)CCc1c[nH]c2ccccc12)NC(c1ccccc1)c1ccccc1	-4.8	0.9	3.3	13.7	-6.5
CCCC(C)NC(=S)Nc1cc(C)cc(C)c1 (centres undefined)	1.3	0.9	72.8*	6.5	76.2*
CCOC(=O)N1CCC(N2Cc3cccc(C(=O)NCc4ccccc4OC)c3C2=O)CC1	7.2	0.9	24.1	12.9	6.6
CCOc1cccc(OCCNC2CCCC2)c1	2.3	1	8.3	1.6	80.0*
N/C(=N\OC(=O)C(c1ccccc1)c1ccccc1)c1cccnc1	0.6	0.9	75.7*	12.5	21.6
O=C(Nc1cccc(S(=O)(=O)N2CCCCCC2)c1)c1cc(=O)c2ccccc2o1	-1.7	0.8	12.3	15.3	20.6
CCOC(=O)c1c(-c2ccc(C)o2)csc1NC(=S)NC(=O)c1cccs1	9.9	0.7	19.9	28.8	74.6*
Cc1nc([N+](=O)[O-])c(Br)n1CC(=O)c1ccc(Cl)cc1	3.4	0.8	9.4	19.9	99.1*
Cc1nn(-c2ccccc2)c(C)c1NC(=O)COc1ccc(Br)cc1Cl	2.1	0.8	-4.3	22.9	-5.8
Cc1cccc(OCC(=O)N/N=C\c2cc3c(cc2[N+](=O)[O-])OCO3)c1C	-4.7	0.8	24.9	17.2	25.0
COc1ccc(-n2cc3c(-c4cccc(Br)c4)nnc(C)c3n2)cc1	6.6	0.8	70.5	17.1	58.6*
COc1cc2[nH]c3c(N4CCN(c5ccc(Cl)cc5)CC4)ncnc3c2cc1OC	-0.9	0.7	-0.3	26.5	19.1
Cn1nc(C(F)(F)F)c2cc(NC(=O)OCc3ccc(F)cc3)sc21	7.1	0.8	78.7*	23.8	-1.3
CN(Cc1ccccc1)C(=S)NC(=O)c1ccccc1	-1.6	1	23.9	1.6	-7.6
CCOc1cccc(OCCCOc2ccccc2)c1	1.2	1	4.5	3.2	-3.7
Cc1cc(C(=O)CN2CC(C)OC(C)C2)c(C)n1-c1ccccc1 (centres undefined)	-10.6	0.9	-3.7	14.1	-5.1
CC(=O)N1CCN(S(=O)(=O)c2ccc(Cl)cc2F)CC1	-3.4	0.9	-10.8	9.2	-4.1
c1cc(C(c2nnnn2C2CCCCC2)N2CCN3CCCC3C2)ccn1 (centres undefined)	3.2	1	-12.1	1.6	-7.7
CCN(CC)CCCNC1=C(Cl)C(=O)c2ccccc2C1=O	53.6*	0.8	14.7	22.2	99.8*
O=C1CC(c2ccccc2)=Nc2ccccc2N1	11.7	0.9	3.1	5.0	0.4
NC(=O)CN1C(=O)C(O)(CC(=O)/C=C\C=C\c2ccccc2)c2ccccc21 (centres undefined)	6.4	1	-12.0	-3.0	38.6
CCNc1nc(C)c(CN(C(C)=O)c2ccccc2)nc1C#N	0.9	1	-6.9	-0.2	8.6
SMILES	G6PDH counter	Diaphorase act	WT yeast gro inh	Diaph inh CS	L major viab
CCS(=O)(=O)N1CCN(c2ccccn2)CC1	-5.9	0.9	12.4	7.3	91.9*
COc1ccc(/C=N/N2CCOCC2)cc1COc1ccc(Cl)cc1	11.0	0.9	18.6	5.9	87.3*
O=C(NN1C(=O)C2C3c4ccccc4C(c4ccccc43)C2C1=O)C1CC1 (centres undefined)	9.1	1	7.5	4.9	-4.9
CN(C)CCCNc1c2c(nc3cc(-c4cccc(F)c4)nn13)CCC2	4.8	0.9	-13.9	5.7	8.5
O=C(COc1ccccc1)Nc1cccc(-c2nc3cc4ccccc4cc3[nH]2)c1	3.2	0.8	75.0	16.6	32.4
CCCS(=O)(=O)c1nc(S(=O)(=O)c2ccc(C)cc2)c(NCc2ccc3c(c2)OCO3)s1	17.4	0.9	4.6	9.7	61.8*
O=c1c2ccccc2ncn1CCCCOc1ccc(Br)cc1	13.9	0.8	-19.5	15.2	-6.3
COc1ccc(-n2cnc3c(sc4nc(N5CCOCC5)c5c(c43)CCCC5)c2=O)cc1	6.1	0.9	13.5	12.1	87.3*
CCc1ccc(C(=O)C(C)OC(=O)C2COc3ccccc3O2)cc1 (centres undefined)	0.5	0.7	19.3	25.4	46.3
Cc1ccc(CNC(=O)Cn2cc(C(F)(F)F)ccc2=O)cc1	5.1	1.1	10.3	-5.6	-3.8
CCn1cnc2sc(C(=O)Oc3cccc(C)c3)c(C)c2c1=O	-2.2	0.8	19.9	21.7	40.9
Cc1ccc(CNCC(O)(c2ccccc2)c2ccc(F)cc2)cc1 (centres undefined)	12.7	1	75.1*	-2.1	-0.6
Cc1cccc(OCC(=O)NNC(=O)Nc2cccc(Cl)c2)c1C	-13.8	1	-12.6	3.7	-9.4
CC1=C(C(=O)OCC2CCCO2)C(c2coc3ccccc3c2=O)C2=C(CCCC2=O)N1 (centres undefined)	8.2	0.8	0.8	16.7	1.3
COc1ccc(CCN=C(N)NS(=O)(=O)c2ccc(F)cc2)cc1	-0.8	0.9	-1.6	6.2	-2.2
CCOC(=O)C1(Cc2ccc(Cl)cc2)CCN(Cc2nccn2CC)CC1	13.6	0.9	28.3	13.0	79.2*
O=C(NC(Cc1ccccc1)C(=O)NC(Cc1ccccc1)C(=O)O)c1ccccc1 (centres undefined)	18.9	0.9	-16.2	11.7	56.9*
O=C(NCc1ccc2c(c1)OCO2)c1ccc(CSCc2ccc(Cl)cc2)o1	6.9	0.8	59.1*	21.4	50.5*
O=C(CN1C(=O)C2CCCCC2C1=O)N1CCN(c2ccccc2)CC1 (centres undefined)	4.6	1	3.4	2.0	-2.4
Cc1ccc(S(=O)(=O)N2CCN(C(=O)CSc3nc(N)cc(=O)[nH]3)CC2)c(C)c1	-4.1	0.9	-0.1	6.9	-8.1
Cc1cccc(N2CCN(C(=O)C(Cc3ccccc3)n3cccc3)CC2)c1C (centres undefined)	-33.3	0.8	68.9*	23.7	7.8
O=C(Cc1cccs1)Nc1ccc(NC(=O)c2ccco2)cc1	2.3	0.9	-2.5	14.5	-4.6
